Results from ChEMBL document CHEMBL1123422, “1-Ethyl-7-[3-[(ethylamino)methyl]-1-pyrrolidinyl]-6,8-difluoro-1,4- dihydro-4-oxo-3-quinoline-carboxylic acid. New quinolone antibacterial with potent gram-positive activity” (1986).
In brackets after ≈: the same amount, converted by molar mass.

Tests used:
Staphylococcus aureus [1] = experiment: (§1) Compound was tested for inhibition of the […] organism […] UC-76.; type: functional
Providencia rettgeri [2] = experiment: (§2) Compound was tested for inhibition of the gram-negative organism Providencia rettgeri H1771; type: functional
Klebsiella pneumoniae [3] = experiment: (§3) Compound was tested for inhibition of the gram-negative organism Klebsiella pneumoniae MGH-2; type: functional
Streptococcus pneumoniae = experiment: Compound was tested for inhibition of the […] organism Streptococcus pneumoniae SV-1; type: functional
Escherichia coli [4] = experiment: (§4) Compound was tested for inhibition of the gram-negative organism Escherichia coli H560; type: functional
Mus musculus [5] = experiment: Compound was evaluated for protective dose against the Streptococcus pneumoniae SV-1 lethal infection following po administration; type: functional; settings: read-out: PD50
Outline: (§5)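 Female Charles River CD-1 mice (18–22 g) were challenged intraperitoneally with an estimated 100 median lethal dose in tryptic soy broth. Single doses, in a twofold rising series, were given at the same time as challenge: subcutaneously as aqueous solution, or orally by gavage in 5% gum acacia. Survival in groups of eight mice per dose gave PD50 (mg/kg) by log probit.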

Mus musculus [6] = experiment: Compound was evaluated for protective dose against Streptococcus pneumoniae SV-1 lethal infection following sc administration; type: functional; settings: read-out: PD50; outline: as §5
Staphylococcus aureus [7] = experiment: (§6) Compound was tested for inhibition of the […] organism […] H228.; type: functional
Enterobacter cloacae = experiment: Compound was tested for inhibition of the gram-negative organism […] HA 2646; type: functional
Streptococcus pyogenes [8] = experiment: (§7) Compound was tested for inhibition of the […] organism Streptococcus pyogenes C203.; type: functional
Mus musculus [9] = experiment: Compound was evaluated for protective dose against the […] UC-76 lethal infection following po administration in mouse; type: functional; settings: read-out: PD50
Outline: (§8)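 Acute lethal systemic infection in female Charles River CD-1 mice (18–22 g), challenged intraperitoneally with an estimated 100 median lethal dose in 5% hog gastric mucin. Single doses in a twofold rising series were given with the challenge, sc as aqueous solution or po by gavage in 5% gum acacia. PD50 (mg/kg) was estimated by log probit from survival of eight mice per dose.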

Pseudomonas aeruginosa [10] = experiment: (§9) Compound was tested for inhibition of the gram-negative organism Pseudomonas aeruginosa UI-18; type: functional
Escherichia coli [11] = experiment: Compound was tested for inhibition of target enzyme DNA gyrase obtained from Escherichia coli H560 cells; type: functional
Outline: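 Gyrase isolated from E. coli H560 cells. Drug-gyrase-DNA complex denatured, and closed circular DNA converted to linear DNA. Linear DNA resolved by gel electrophoresis and stained with ethidium bromide. Value is the minimum drug concentration (µg/mL) giving linear DNA at an intensity relative to oxolinic acid at 10 µg/mL. Aqueous drug stocks made in 0.1 N NaOH or KOH.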

Escherichia coli [12] = experiment: (§10) Compound was tested for inhibition of the gram-negative organism Escherichia coli vogel; type: functional
Mus musculus [13] = experiment: Compound was evaluated for protective dose against the […] UC-76 lethal infection following sc administration in mouse; type: functional; settings: read-out: PD50; outline: as §8
Enterococcus faecalis [14] = experiment: (§11) Compound was tested for inhibition of the […] organism Streptococcus faecalis MGH-2; type: functional
Mus musculus [15] = experiment: Compound was evaluated for protective dose against the Escherichia coli vogel lethal infection following peroral administration in mouse; type: functional; settings: po, read-out: PD50; outline: as §8
Mus musculus [16] = experiment: Compound was evaluated for protective dose against the Escherichia coli vogel lethal infection following sc administration in mouse; type: functional; settings: read-out: PD50; outline: as §8
Enterococcus faecalis [17] = experiment: as §11; type: functional; remark: listed apart in the source
Outline: (§12)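 MICs read in standard microdilution (microtitration) format against a panel of 10 bacterial organisms; values in µg/mL.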

[18] = target: DNA gyrase (Escherichia coli) (UniProt P0AES6+P0AES4); experiment: Inhibition of DNA gyrase of Escherichia coli H560 cells
Outline: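 DNA gyrase purified from Escherichia coli H560 cells. Cleavage assay: drug-gyrase-DNA complex denatured, converting closed circular DNA to linear DNA. Linear DNA resolved by gel electrophoresis and stained with ethidium bromide. Value is the minimum drug concentration (µg/mL) giving linear DNA at an intensity relative to oxolinic acid at 10 µg/mL. Aqueous drug stocks made up in 0.1 N NaOH or KOH.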

Streptococcus pyogenes [19] = experiment: as §7; type: functional; outline: as §12; remark: listed apart in the source
Pseudomonas aeruginosa [20] = experiment: as §9; type: functional; outline: as §12; remark: listed apart in the source
Escherichia coli [21] = experiment: as §10; type: functional; outline: as §12; remark: listed apart in the source
Providencia rettgeri [22] = experiment: as §2; type: functional; outline: as §12; remark: listed apart in the source
Staphylococcus aureus [23] = experiment: as §1; type: functional; outline: as §12; remark: listed apart in the source
Klebsiella pneumoniae [24] = experiment: as §3; type: functional; outline: as §12; remark: listed apart in the source
Escherichia coli [25] = experiment: as §4; type: functional; outline: as §12; remark: listed apart in the source
Staphylococcus aureus [26] = experiment: as §6; type: functional; outline: as §12; remark: listed apart in the source

SMILES | ED50 (Mus musculus [5]) | ED50 (Mus musculus [6]) | MIC (Enterobacter cloacae) | ED50 (Mus musculus [9]) | ED50 (Mus musculus [13]) | ED50 (Mus musculus [15]) | ED50 (Mus musculus [16]) | MIC (Enterococcus faecalis [17]) | Min concentration [18] | MIC (Streptococcus pyogenes [19]) | MIC (Pseudomonas aeruginosa [20]) | MIC (Escherichia coli [21]) | MIC (Providencia rettgeri [22]) | MIC (Staphylococcus aureus [23]) | MIC (Klebsiella pneumoniae [24]) | MIC (Escherichia coli [25]) | MIC (Staphylococcus aureus [26]) | other results
CCn1cc(C(=O)O)c(=O)c2cc(F)c(N3CCNCC3)cc21 [NORFLOXACIN] | 150 mg/kg | > 100 mg/kg | 0.1 µg/mL (≈ 0.313 µM) | 23 mg/kg | 15 mg/kg | 4 mg/kg | 1 mg/kg |  |  |  |  |  |  |  |  |  |  | MIC (Staphylococcus aureus [1]): 0.05 µg/mL (≈ 0.157 µM); MIC (Providencia rettgeri [2]): 0.025 µg/mL (≈ 0.0783 µM); MIC (Klebsiella pneumoniae [3]): 0.05 µg/mL (≈ 0.157 µM); MIC (Streptococcus pneumoniae): 1.6 µg/mL (≈ 5.01 µM); MIC (Escherichia coli [4]): 0.1 µg/mL (≈ 0.313 µM); MIC (Staphylococcus aureus [7]): 0.8 µg/mL (≈ 2.51 µM); MIC (Streptococcus pyogenes [8]): 0.8 µg/mL (≈ 2.51 µM); MIC (Pseudomonas aeruginosa [10]): 0.2 µg/mL (≈ 0.626 µM); MIC (Escherichia coli [11]): 1 µg/mL (≈ 3.13 µM); MIC (Escherichia coli [12]): 0.025 µg/mL (≈ 0.0783 µM); MIC (Enterococcus faecalis [14]): 1.6 µg/mL (≈ 5.01 µM)
CC1COc2c(N3CCN(C)CC3)c(F)cc3c(=O)c(C(=O)O)cn1c23 (stereo not drawn) [OFLOXACIN] | 68 mg/kg | 38 mg/kg | 0.1 µg/mL (≈ 0.277 µM) | 11 mg/kg | 5 mg/kg | 2 mg/kg | 0.8 mg/kg | 0.8 µg/mL (≈ 2.21 µM) | 5 µg/mL | 0.8 µg/mL (≈ 2.21 µM) | 0.4 µg/mL (≈ 1.11 µM) | 0.1 µg/mL (≈ 0.277 µM) | 0.2 µg/mL (≈ 0.553 µM) | 0.1 µg/mL (≈ 0.277 µM) | 0.1 µg/mL (≈ 0.277 µM) |  |  | 
CCn1cc(C(=O)O)c(=O)c2cc3c(cc21)OCO3 [OXOLINIC ACID] |  |  | 0.4 µg/mL (≈ 1.53 µM) | > 100 mg/kg | 63 mg/kg | 17 mg/kg | 9 mg/kg | 12.5 µg/mL (≈ 47.9 µM) | 10 µg/mL | > 100 µg/mL | 6.3 µg/mL (≈ 24.1 µM) | 0.2 µg/mL (≈ 0.766 µM) | 0.1 µg/mL (≈ 0.383 µM) | 0.8 µg/mL (≈ 3.06 µM) | 0.2 µg/mL (≈ 0.766 µM) | 0.2 µg/mL (≈ 0.766 µM) | 1.6 µg/mL (≈ 6.12 µM) | 
CCn1cc(C(=O)O)c(=O)c2cc(F)c(N3CCN(C)CC3)cc21 [PEFLOXACIN] | 200 mg/kg | 96 mg/kg |  | 9.5 mg/kg | 3.7 mg/kg | 2.8 mg/kg | 1.6 mg/kg | 0.8 µg/mL (≈ 2.4 µM) |  | 0.8 µg/mL (≈ 2.4 µM) | 0.4 µg/mL (≈ 1.2 µM) | 0.025 µg/mL (≈ 0.075 µM) | 0.05 µg/mL (≈ 0.15 µM) | 0.1 µg/mL (≈ 0.3 µM) | 0.05 µg/mL (≈ 0.15 µM) | 0.1 µg/mL (≈ 0.3 µM) | 0.2 µg/mL (≈ 0.6 µM) | 
